ChEMBL document CHEMBL3351900, “Conjugation of a nonspecific antiviral sapogenin with a specific HIV fusion inhibitor: a promising strategy for discovering new antiviral therapeutics” (J Med Chem, 2014)
Peptide text beside a SMILES is read from it. * marks the point of attachment. X3 = C=C(C)[C@@H]1CC[C@]2(C(=O)O)CC[C@]3(C)[C@H](CC[C@@H]4[C@@]5(C)CC[C@H](OC(=O)CCc6cn(CC(=O)*)nn6)C(C)(C)[C@@H]5CC[C@]43C)[C@@H]12; X5 = C=C(C)[C@@H]1CC[C@]2(C(=O)OCc3cn(CC(=O)*)nn3)CC[C@]3(C)[C@H](CC[C@@H]4[C@@]5(C)CC[C@H](OC(C)=O)C(C)(C)[C@@H]5CC[C@]43C)[C@@H]12; X8 = C[C@H]1[C@H](C)CC[C@]2(C(=O)O)CC[C@]3(C)C(=CC[C@@H]4[C@@]5(C)CC[C@H](OC(=O)CCc6cn(CC(=O)*)nn6)C(C)(C)[C@@H]5CC[C@]43C)[C@H]12; X7 = C[C@H]1[C@H](C)CC[C@]2(C(=O)OCc3cn(CC(=O)*)nn3)CC[C@]3(C)C(=CC[C@@H]4[C@@]5(C)CC[C@H](O)C(C)(C)[C@@H]5CC[C@]43C)[C@H]12; X6 = CC1(C)CC[C@]2(C(=O)O)CC[C@]3(C)C(=CC[C@@H]4[C@@]5(C)CC[C@H](OC(=O)CCc6cn(CC(=O)*)nn6)C(C)(C)[C@@H]5CC[C@]43C)[C@@H]2C1; X10 = CC1(C)CC[C@]2(C(=O)OCc3cn(CC(=O)*)nn3)CC[C@]3(C)C(=CC[C@@H]4[C@@]5(C)CC[C@H](O)C(C)(C)[C@@H]5CC[C@]43C)[C@@H]2C1; βAla = NCCC(=O)O

Tests used:
[1] = tested on: Human immunodeficiency virus 1; test: Antiviral activity against HIV1 BaL infected in human […] cells assessed as inhibition of viral replication; format: functional, organism-based; conditions: Human immunodeficiency virus 1, BaL
Outline: (§1)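 MT-2 cells (1 × 10⁴) infected with 100 TCID₅₀ virus with or without peptides at graded concentrations. Culture supernatants collected on day 4 postinfection; p24 antigen quantified by ELISA. Percent inhibition and EC₅₀ calculated; tested in triplicate, mean ± standard deviation.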

[2] = tested on: Human immunodeficiency virus 1; test: Antiviral activity against HIV1 3B infected in human MT2 cells assessed as inhibition of viral p24 antigen production by ELISA; format: functional, organism-based; conditions: Human immunodeficiency virus 1, 3B; outline: as §1
[3] = Selectivity index, ratio of CC50 for human MT2 cells to EC50 for HIV1 3B infected in human MT2 cells; format: toxicity, cell-based; conditions: read-out: Ratio CC50/EC50
[4] = target: GP41 (Human immunodeficiency virus 1) (UniProt Q76270); test: Ratio of EC50 for HIV1 gp41-induced cell-cell fusion between viral envelope expressing human HL2/3 cells to CD4/CCR5 receptor expressing TZM-bl cells with wash out to EC50 for HIV1 gp41-induced cell-cell fusion between viral envelope expressing human HL2/3 cells to CD4/CCR5 receptor expressing TZM-bl cells; format: cell-based
Outline: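 Peptides preincubated with TZM-bl cells at 37 °C for 1 h, with or without washing away unbound peptide. EC50 compared between washed and unwashed cells, giving the n-fold change. Triplicates, mean ± SD.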

[5] = Cytotoxicity against human MT2 cells after 4 days by XTT assay; format: cell-based
Outline: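 MT-2 cells (5 × 10⁵/mL) mixed with equal volumes of graded conjugate concentrations and held at 37 °C for 4 days. XTT (1 mg/mL) with 0.02 μM phenazine methosulfate added for 4 h, then A450 read. CC50 calculated from the dose–response.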

Row | Compound | EC50 [1] | EC50 [2] | selectivity ratio [3] | Ratio EC50 [4] | CC50 at 96 h [5]
1 | C=C(C)[C@@H]1CC[C@]2(C(=O)O)CC[C@]3(C)[C@H](CC[C@@H]4[C@@]5(C)CC[C@H](OC(=O)CCc6cn(CC(=O)NCCC(=O)N[C@@H](CC(N)=O)C(=O)N[C@@H](CC(N)=O)C(=O)N[C@@H](Cc7ccc(O)cc7)C(=O)N[C@H](C(=O)N[C@@H](CO)C(=O)N[C@@H](CC(C)C)C(=O)N[C@H](C(=O)N[C@@H](Cc7cnc[nH]7)C(=O)N[C@@H](CO)C(=O)N[C@@H](CC(C)C)C(=O)N[C@H](C(=O)N[C@@H](CCC(=O)O)C(=O)N[C@@H](CCC(=O)O)C(=O)N[C@@H](CO)C(=O)N[C@@H](CCC(N)=O)C(=O)N[C@@H](CC(N)=O)C(=O)N[C@@H](CCC(N)=O)C(=O)N[C@@H](CCC(N)=O)C(=O)N[C@@H](CCC(=O)O)C(=O)N[C@@H](CCCCN)C(=O)N[C@@H](CC(N)=O)C(=O)N[C@@H](CCC(=O)O)C(=O)N[C@@H](CCC(N)=O)C(=O)N[C@@H](CCC(=O)O)C(=O)N[C@@H](CC(C)C)C(=O)N[C@@H](CC(C)C)C(N)=O)[C@@H](C)CC)[C@@H](C)CC)[C@@H](C)O)nn6)C(C)(C)[C@@H]5CC[C@]43C)[C@@H]12 ({X3-βAla}-NNYTSLIHSLIEESQNQQEKNEQELL-NH2) | 98 nM | 133 nM | > 187 | > 85 | > 25000 nM
2 | C=C(C)[C@@H]1CC[C@]2(C(=O)OCc3cn(CC(=O)NCCC(=O)N[C@@H](CC(N)=O)C(=O)N[C@@H](CC(N)=O)C(=O)N[C@@H](Cc4ccc(O)cc4)C(=O)N[C@H](C(=O)N[C@@H](CO)C(=O)N[C@@H](CC(C)C)C(=O)N[C@H](C(=O)N[C@@H](Cc4cnc[nH]4)C(=O)N[C@@H](CO)C(=O)N[C@@H](CC(C)C)C(=O)N[C@H](C(=O)N[C@@H](CCC(=O)O)C(=O)N[C@@H](CCC(=O)O)C(=O)N[C@@H](CO)C(=O)N[C@@H](CCC(N)=O)C(=O)N[C@@H](CC(N)=O)C(=O)N[C@@H](CCC(N)=O)C(=O)N[C@@H](CCC(N)=O)C(=O)N[C@@H](CCC(=O)O)C(=O)N[C@@H](CCCCN)C(=O)N[C@@H](CC(N)=O)C(=O)N[C@@H](CCC(=O)O)C(=O)N[C@@H](CCC(N)=O)C(=O)N[C@@H](CCC(=O)O)C(=O)N[C@@H](CC(C)C)C(=O)N[C@@H](CC(C)C)C(N)=O)[C@@H](C)CC)[C@@H](C)CC)[C@@H](C)O)nn3)CC[C@]3(C)[C@H](CC[C@@H]4[C@@]5(C)CC[C@H](OC(C)=O)C(C)(C)[C@@H]5CC[C@]43C)[C@@H]12 ({X5-βAla}-NNYTSLIHSLIEESQNQQEKNEQELL-NH2) | 99 nM | 501 nM | > 52 |  | > 25000 nM
3 | CC[C@H](C)[C@H](NC(=O)[C@H](CC(C)C)NC(=O)[C@H](CO)NC(=O)[C@H](Cc1cnc[nH]1)NC(=O)[C@@H](NC(=O)[C@H](CC(C)C)NC(=O)[C@H](CO)NC(=O)[C@@H](NC(=O)[C@H](Cc1ccc(O)cc1)NC(=O)[C@H](CC(N)=O)NC(=O)[C@H](CC(N)=O)NC(=O)CCNC(=O)Cn1cc(CCC(=O)O[C@H]2CC[C@]3(C)[C@H]4CC=C5[C@@H]6CC(C)(C)CC[C@]6(C(=O)O)CC[C@@]5(C)[C@]4(C)CC[C@H]3C2(C)C)nn1)[C@@H](C)O)[C@@H](C)CC)C(=O)N[C@@H](CCC(=O)O)C(=O)N[C@@H](CCC(=O)O)C(=O)N[C@@H](CO)C(=O)N[C@@H](CCC(N)=O)C(=O)N[C@@H](CC(N)=O)C(=O)N[C@@H](CCC(N)=O)C(=O)N[C@@H](CCC(N)=O)C(=O)N[C@@H](CCC(=O)O)C(=O)N[C@@H](CCCCN)C(=O)N[C@@H](CC(N)=O)C(=O)N[C@@H](CCC(=O)O)C(=O)N[C@@H](CCC(N)=O)C(=O)N[C@@H](CCC(=O)O)C(=O)N[C@@H](CC(C)C)C(=O)N[C@@H](CC(C)C)C(N)=O ({X6-βAla}-NNYTSLIHSLIEESQNQQEKNEQELL-NH2) | 150 nM | 94 nM | > 266 |  | > 25000 nM
4 | CC[C@H](C)[C@H](NC(=O)[C@H](CC(C)C)NC(=O)[C@H](CO)NC(=O)[C@H](Cc1cnc[nH]1)NC(=O)[C@@H](NC(=O)[C@H](CC(C)C)NC(=O)[C@H](CO)NC(=O)[C@@H](NC(=O)[C@H](Cc1ccc(O)cc1)NC(=O)[C@H](CC(N)=O)NC(=O)[C@H](CC(N)=O)NC(=O)CCNC(=O)Cn1cc(COC(=O)[C@]23CC[C@@H](C)[C@H](C)[C@H]2C2=CC[C@@H]4[C@@]5(C)CC[C@H](O)C(C)(C)[C@@H]5CC[C@@]4(C)[C@]2(C)CC3)nn1)[C@@H](C)O)[C@@H](C)CC)C(=O)N[C@@H](CCC(=O)O)C(=O)N[C@@H](CCC(=O)O)C(=O)N[C@@H](CO)C(=O)N[C@@H](CCC(N)=O)C(=O)N[C@@H](CC(N)=O)C(=O)N[C@@H](CCC(N)=O)C(=O)N[C@@H](CCC(N)=O)C(=O)N[C@@H](CCC(=O)O)C(=O)N[C@@H](CCCCN)C(=O)N[C@@H](CC(N)=O)C(=O)N[C@@H](CCC(=O)O)C(=O)N[C@@H](CCC(N)=O)C(=O)N[C@@H](CCC(=O)O)C(=O)N[C@@H](CC(C)C)C(=O)N[C@@H](CC(C)C)C(N)=O ({X7-βAla}-NNYTSLIHSLIEESQNQQEKNEQELL-NH2) | 288 nM | 565 nM | > 44 |  | > 25000 nM
5 | CC[C@H](C)[C@H](NC(=O)[C@H](CC(C)C)NC(=O)[C@H](CO)NC(=O)[C@H](Cc1cnc[nH]1)NC(=O)[C@@H](NC(=O)[C@H](CC(C)C)NC(=O)[C@H](CO)NC(=O)[C@@H](NC(=O)[C@H](Cc1ccc(O)cc1)NC(=O)[C@H](CC(N)=O)NC(=O)[C@H](CC(N)=O)NC(=O)CCNC(=O)Cn1cc(CCC(=O)O[C@H]2CC[C@]3(C)[C@H]4CC=C5[C@@H]6[C@@H](C)[C@H](C)CC[C@]6(C(=O)O)CC[C@@]5(C)[C@]4(C)CC[C@H]3C2(C)C)nn1)[C@@H](C)O)[C@@H](C)CC)C(=O)N[C@@H](CCC(=O)O)C(=O)N[C@@H](CCC(=O)O)C(=O)N[C@@H](CO)C(=O)N[C@@H](CCC(N)=O)C(=O)N[C@@H](CC(N)=O)C(=O)N[C@@H](CCC(N)=O)C(=O)N[C@@H](CCC(N)=O)C(=O)N[C@@H](CCC(=O)O)C(=O)N[C@@H](CCCCN)C(=O)N[C@@H](CC(N)=O)C(=O)N[C@@H](CCC(=O)O)C(=O)N[C@@H](CCC(N)=O)C(=O)N[C@@H](CCC(=O)O)C(=O)N[C@@H](CC(C)C)C(=O)N[C@@H](CC(C)C)C(N)=O ({X8-βAla}-NNYTSLIHSLIEESQNQQEKNEQELL-NH2) | 113 nM | 387 nM | > 64 |  | > 25000 nM
6 | CC[C@H](C)[C@H](NC(=O)[C@H](CC(C)C)NC(=O)[C@H](CO)NC(=O)[C@H](Cc1cnc[nH]1)NC(=O)[C@@H](NC(=O)[C@H](CC(C)C)NC(=O)[C@H](CO)NC(=O)[C@@H](NC(=O)[C@H](Cc1ccc(O)cc1)NC(=O)[C@H](CC(N)=O)NC(=O)[C@H](CC(N)=O)NC(=O)CCNC(=O)Cn1cc(COC(=O)[C@]23CCC(C)(C)C[C@H]2C2=CC[C@@H]4[C@@]5(C)CC[C@H](O)C(C)(C)[C@@H]5CC[C@@]4(C)[C@]2(C)CC3)nn1)[C@@H](C)O)[C@@H](C)CC)C(=O)N[C@@H](CCC(=O)O)C(=O)N[C@@H](CCC(=O)O)C(=O)N[C@@H](CO)C(=O)N[C@@H](CCC(N)=O)C(=O)N[C@@H](CC(N)=O)C(=O)N[C@@H](CCC(N)=O)C(=O)N[C@@H](CCC(N)=O)C(=O)N[C@@H](CCC(=O)O)C(=O)N[C@@H](CCCCN)C(=O)N[C@@H](CC(N)=O)C(=O)N[C@@H](CCC(=O)O)C(=O)N[C@@H](CCC(N)=O)C(=O)N[C@@H](CCC(=O)O)C(=O)N[C@@H](CC(C)C)C(=O)N[C@@H](CC(C)C)C(N)=O ({X10-βAla}-NNYTSLIHSLIEESQNQQEKNEQELL-NH2) | 498 nM | 369 nM | > 68 |  | > 25000 nM
